Compound activity (PubChem)
Rows were chosen to be rich in hits. Some 0.74% of all compounds tested hit in one or more screens of this group.
Diaphorase act: activates diaphorase or chemically reduces, flagging diaphorase assay artifacts. Diaphorase/resazurin coupled assay, resorufin fluorescence, 16 min; stronger effect = higher value; 1 = vehicle wells, 0 = NADH-free wells. activation factor at 20 µM. AID 1229. 190,000 compounds, 0.005% hits;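 active = diaphorase activity raised at least twofold by the compound at 20 µM; inactive = activation factor below 2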
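Assay system: bacterial diaphorase enzyme (C. kluyveri) / Input: enzyme 0.07 U/mL final / Medium: 50 mM HEPES pH 7.4 with 4.542 mM MgCl2, 0.005% Tween 20 / Doses: single compound dose of 20 µM, 1% DMSO final / Incubation: 16 min enzyme reaction, ambient temperature / Signal: fluorescence, excitation 544 nm and emission 590 nm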
Diaphorase inh: counter-screen for diaphorase-based assays: diaphorase inhibitors and chemical oxidizers; AID 1217; diaphorase resazurin-to-resorufin fluorescence, NADH, 16 min; bacterial (C. kluyveri) enzyme, not human; 190,000 compounds, 0.69% hits; inhibition, % at 20 µM;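 active = primary screen inhibition at 20 µM above a set limit, cut at about 50% in these data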;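 also: plate controls were DMSO with full reaction for no effect and wells lacking NADH for full effect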
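Assay system: diaphorase enzyme from Clostridium kluyveri; Input: enzyme working solution with 0.14 U/mL diaphorase; Timing: 16 min at room temperature; Technique: resorufin fluorescence, excitation 544 nm, emission 590 nm; Benchmarks: positive control minus NADH, DMSO neutral control.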
HKDC1 inh: blocks human hexokinase HKDC1 activity | Q2TB90 | recombinant HKDC1, G6PDH/diaphorase resazurin coupled fluorescence | inhibition, % at 20 µM | 340,000 compounds, 0.16% hits | AID 493160;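 active = inhibition above about 35% when tested at 20 µM, limit read from the data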;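 also: plate controls were DMSO wells with enzyme for no effect and DMSO wells lacking enzyme for full effect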
Target sequence (Q2TB90 whole entry, looked up): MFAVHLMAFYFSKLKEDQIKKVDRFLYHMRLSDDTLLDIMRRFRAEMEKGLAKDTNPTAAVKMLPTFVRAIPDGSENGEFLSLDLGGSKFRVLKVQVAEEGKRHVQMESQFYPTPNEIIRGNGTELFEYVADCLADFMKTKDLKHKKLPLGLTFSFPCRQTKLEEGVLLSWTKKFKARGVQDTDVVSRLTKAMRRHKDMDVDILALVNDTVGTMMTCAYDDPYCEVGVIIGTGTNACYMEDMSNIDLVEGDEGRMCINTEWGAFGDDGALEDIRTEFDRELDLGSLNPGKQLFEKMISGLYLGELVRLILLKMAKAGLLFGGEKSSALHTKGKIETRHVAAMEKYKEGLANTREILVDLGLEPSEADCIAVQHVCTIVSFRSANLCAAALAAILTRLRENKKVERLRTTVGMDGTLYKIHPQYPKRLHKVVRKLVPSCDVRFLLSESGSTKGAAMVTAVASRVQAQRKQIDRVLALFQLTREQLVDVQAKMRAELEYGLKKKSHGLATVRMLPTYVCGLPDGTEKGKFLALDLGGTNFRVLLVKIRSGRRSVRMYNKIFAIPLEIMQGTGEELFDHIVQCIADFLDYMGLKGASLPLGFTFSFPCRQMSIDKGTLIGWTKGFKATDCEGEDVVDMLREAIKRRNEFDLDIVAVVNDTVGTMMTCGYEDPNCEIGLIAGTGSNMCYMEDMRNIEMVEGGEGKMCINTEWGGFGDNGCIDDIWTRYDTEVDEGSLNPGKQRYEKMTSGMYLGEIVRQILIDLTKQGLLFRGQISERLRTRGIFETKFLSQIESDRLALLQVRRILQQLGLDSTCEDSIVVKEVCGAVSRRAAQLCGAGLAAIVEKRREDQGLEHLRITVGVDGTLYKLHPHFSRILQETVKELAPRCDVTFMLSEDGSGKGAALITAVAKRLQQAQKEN
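Material: recombinant HKDC1 hexokinase; Amount: HKDC1 at 5 µg/mL; Medium: Tris pH 8.0 buffer with MgCl2, Tween-20, BSA, BME; Schedule: 90 min reaction incubation at room temperature, dark; Technique: coupled resazurin fluorescence, excitation 525 nm, emission 613 nm.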
G6PDH counter: inhibits Leuconostoc G6PDH, flagging false hits in G6PDH-based assays. 200,000 compounds, 0.12% hits. inhibition, % at 5 µM. AID 1020. Purified L. mesenteroides G6PDH, diaphorase/resazurin coupled fluorescence, 45 min; in the data active = inhibition above about 50%
Arbovirus inh: arbovirus infection inhibition; AID 1251; 200,000 compounds, 0.37% hits; inhibition, % at 10 µM; arbovirus infection cell-based antiviral screen; in the data active = inhibition above about 30%
* hit, by the source's call; · = not tested or not shown.

SMILES | Diaphorase act | Diaphorase inh | HKDC1 inh | G6PDH counter | Arbovirus inh
Brc1ccc(C2Nc3cccc4cccc(c34)N2)o1 | 0.1 | 85* | 12 | 36 | -8
CC(C)(O)CN(C(=O)c1ccccc1)C1CCCCC1 | · | · | -3 | · | ·
O=C(O)CSc1cc(C(=O)c2ccccc2O)cn2c(=O)c3c(-c4ccccc4)csc3nc12 | 0.7 | 34 | 13 | 13 | 70*
COc1ccc(C(CNC(=O)c2ccc(OCc3c(C)noc3C)cc2)N2CCCC2)cc1 (stereo not drawn) | · | · | -2 | · | ·
Cc1ccc2cc(CN(Cc3ccc4c(c3)OCO4)Cc3nnnn3Cc3ccco3)c(=O)[nH]c2c1 | 0.8 | 21 | -3 | 8 | -28
O=C(NC1CCN(Cc2ccccc2)CC1)c1cccc(S(=O)(=O)Nc2cc(C(F)(F)F)ccc2Cl)c1 | 0.8 | 16 | 5 | 5 | 33*
FC(F)(F)c1ccccc1NC(=S)N1CCCC1 | · | · | 4 | · | ·
CCNC(=O)CN(c1ccc(CC)cc1)S(C)(=O)=O | 0.9 | 10 | -6 | 10 | 46*
Cc1cc(NC(=O)c2ccccc2Cl)no1 | 0.9 | 12 | -3 | -4 | -2
CC(C)c1nc2oc3c(NCC4CCCO4)ncnc3c2c2c1CCC2 (stereo not drawn) | 0.6 | 42 | 35 | 3 | -7
CCCCn1c(=O)[nH]c2c(oc3ccccc32)c1=O | · | · | -1 | · | ·
Cc1ccc(NC(=S)N/N=C2\CC(C)(C)Oc3ccc(O)cc32)cc1 | 0.9 | 14 | -12 | 0 | 9
COc1cccc(C(=O)Nc2nc(-c3ccc4c(c3)OCO4)cs2)c1 | 0.8 | 18 | 1 | -62 | 42*
O=C1C=C(NCCN2CCOCC2)C(=O)c2cnccc21 | 0.8 | 23 | · | 60* | -48
Cc1ccccc1-c1cc2c(nn1)-c1ccccc1C2=O | 0.4 | 65* | 9 | 53* | -44
Cc1ccc2c(c1)N(C(=O)CCC(=O)NCCCN1CCOCC1)CCO2 | · | · | -8 | · | ·
CC(C)c1ccc(N=C2NN=C(c3cccs3)CS2)cc1 | 1.1 | -11 | -6 | 5 | -3
CS(=O)(=O)C1=NSC2=NC(=O)/C(=C\c3cccn3-c3ccc(Cl)cc3)C(=N)N21 | 0.5 | 51* | 23 | -1 | 18
O=c1c(-c2ccccc2)c[nH]n1-c1cccc([N+](=O)[O-])c1 | 0.9 | 12 | -6 | 4 | 35*
COc1ccc(CNc2ccc3cn[nH]c3c2)c(OC)c1OC | 0.4 | 57* | 7 | 28 | -9
O=c1[nH]c(Nc2ccccc2)cc2ccccc12 | 0.9 | 10 | 13 | 55* | 2
O=C(c1ccc([N+](=O)[O-])s1)N1CCN(c2cccc(Cl)c2)CC1 | 0.8 | 18 | -1 | 12 | -36
O=C(Nc1nc(-c2ccc3c(c2)OCO3)cs1)C1COc2ccccc2O1 (stereo not drawn) | 0.9 | 15 | 2 | -60 | 52*
COC(=O)c1cccc(F)c1C(=O)c1cccc2ccccc12 | · | · | 1 | · | ·
CCNc1ccc(Br)cc(C(=O)/C=C/c2ccc3c(c2)OCO3)c1=O | 0.4 | 59* | 21 | 38 | 13
SMILES | Diaphorase act | Diaphorase inh | HKDC1 inh | G6PDH counter | Arbovirus inh
CC1=C(C#N)c2nc(N)c(C#N)c(C)c2/C1=C\c1ccc(-c2ccccc2C(=O)O)o1 | 0.4 | 62* | 17 | -5 | -6
O=C/C(=C\Nc1ccc(Cl)cn1)c1nc2ccccc2o1 | 0.9 | 8 | -6 | 5 | 21
CC(=O)N1CCN(S(=O)(=O)c2c(C)n(C)c(=O)n(C)c2=O)CC1 | · | · | -3 | · | ·
CC1(C)Cc2c(sc3c2c(N)nc(=S)n3Cc2ccc(Br)cc2)CO1 | · | · | -3 | · | ·
CC1CCCCC1NC(=O)CN1C(=O)NC(C)(c2cc(F)ccc2F)C1=O (stereo not drawn) | · | · | 1 | · | ·
N#C/C(=C(/O)Cc1ccccc1)P(=O)(c1ccccc1)c1ccccc1 | · | · | -3 | · | ·
CN1CCN(c2cc(N3CCN(C(=O)c4ccco4)CC3)c3c4c(onc24)-c2ccccc2C3=O)CC1 | · | · | 21 | · | ·
COc1cccc(CN(CC(=O)NCc2ccccc2)S(=O)(=O)CCl)c1 | · | · | -6 | · | ·
CC(=O)N(\C=C/C=C/C=C1\Sc2ccccc2C1=O)c1ccccc1 | 0.5 | 53* | 9 | 3 | 5
